In ChEMBL document CHEMBL3351600, “Sulfur, selenium and tellurium pseudopeptides: synthesis and biological evaluation” (Bioorg Med Chem, 2014):

Assays:
DU-145 = experiment: Growth inhibition of human DU145 cells after 48 hrs; assay type: functional; conditions: DU-145, 48 h; for TGI: read-out: pTGI (converted)
Summary of the method: (§1)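 NCI-60 human tumour cell line panel screen run at the US National Cancer Institute under its standard cytotoxicity protocol. It covers leukaemia, NSCLC, colon, CNS, melanoma, ovarian, renal, prostate and breast lines. An initial single-dose test was followed by five-dose testing with 48 h compound exposure.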

MCF7 [1] = experiment: Cell cycle arrest in human MCF7 cells assessed as accumulation at G0/G1 phase after 30 mins by propidium iodide staining-based flow cytometric analysis; assay type: functional
Summary of the method: (§2)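 MCF-7 cells (10^6) were treated with compounds for 24 h alongside a methanol vehicle control. They were fixed in cold 70% methanol at 4 °C for one day, washed in PBS and permeabilised with 0.1% saponin in PBS. They were then stained with propidium iodide plus RNase (1 mg/ml) for 30 min, and DNA-content distribution was read by FACScan flow cytometry.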

MCF7 [2] = experiment: Cell cycle arrest in human MCF7 cells assessed as accumulation at S phase […] by propidium iodide staining-based flow cytometric analysis; assay type: functional
MCF7 [3] = experiment: Cell cycle arrest in human MCF7 cells assessed as accumulation at G2/M phase after 30 mins by propidium iodide staining-based flow cytometric analysis; assay type: functional; summary of the method: as §2
CCRF-CEM = experiment: Growth inhibition of human CCRF-CEM cells after 48 hrs; assay type: functional; conditions: for CC50: read-out: pLC50 (the source's name) (converted); for TGI: read-out: pTGI (converted); summary of the method: as §1
[4] = Growth inhibition of human MOLT4 cells after 48 hrs; assay type: functional; conditions: MOLT-4, 48 h; for CC50: read-out: pLC50 (the source's name) (converted); for TGI: read-out: pTGI (converted); summary of the method: as §1
[5] = Growth inhibition of human HCC2998 cells after 48 hrs; assay type: functional; conditions: HCC 2998, 48 h; for CC50: read-out: pLC50 (the source's name) (converted); for TGI: read-out: pTGI (converted); summary of the method: as §1
[6] = Growth inhibition of human HCT15 cells after 48 hrs; assay type: functional; conditions: HCT-15, 48 h; for CC50: read-out: pLC50 (the source's name) (converted); for TGI: read-out: pTGI (converted); summary of the method: as §1
SW-620 = experiment: Growth inhibition of human SW620 cells after 48 hrs; assay type: functional; conditions: SW-620, 48 h; for CC50: read-out: pLC50 (the source's name) (converted); for TGI: read-out: pTGI (converted)
Summary of the method: (§3)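 Run by the NCI 58-cell-line screen under its standard cytotoxicity protocol. Compounds were first tested at a single dose, then at five doses. Cells were exposed to compound for 48 h.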

SF-268 = experiment: Growth inhibition of human SF268 cells after 48 hrs; assay type: functional; conditions: SF-268, 48 h; for CC50: read-out: pLC50 (the source's name) (converted); for TGI: read-out: pTGI (converted); summary of the method: as §1
[7] = Growth inhibition of human SF295 cells after 48 hrs; assay type: functional; conditions: SF-295, 48 h; for CC50: read-out: pLC50 (the source's name) (converted); for TGI: read-out: pTGI (converted); summary of the method: as §1
[8] = Growth inhibition of human OVCAR5 cells after 48 hrs; assay type: functional; conditions: OVCAR-5, 48 h; for TGI: read-out: pTGI (converted); summary of the method: as §1
SR = experiment: Growth inhibition of human SR cells after 48 hrs; assay type: functional; conditions: for TGI: read-out: pTGI (converted); summary of the method: as §3
A-431 = experiment: Reduction in ROS in human A431 cells assessed as decrease in hydrogen peroxide level at 0.1 to 10 ng/ml after 1 hr by DCHFA assay; assay type: functional, cell-based
Summary of the method: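 A-431 cells were seeded at 10^5 per well and exposed to a range of compound concentrations for 1 h. They were then loaded with DCHFA probe for 30 min in the dark. Fluorescence was read immediately at ex/em 485/528 nm and expressed as arbitrary units per 10^5 cells.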

Row | Structure (SMILES) | GI50 (DU-145) [µM] | LC50 (DU-145) [µM] | TGI (DU-145) [µM] | GI50 [4] [µM] | CC50 [4] [µM] | TGI [4] [µM] | GI50 [5] [µM] | CC50 [5] [µM] | TGI [5] [µM] | GI50 [6] [µM] | CC50 [6] [µM] | TGI [6] [µM] | GI50 (SW-620) [µM] | CC50 (SW-620) [µM] | TGI (SW-620) [µM] | GI50 (SF-268) [µM] | CC50 (SF-268) [µM] | TGI (SF-268) [µM] | CC50 [7] [µM] | GI50 [8] [µM] | further results
1 | COc1ccc(N(CC(=O)NCCC[Te]c2ccccc2)C(=O)CCSC2=C(C)C(=O)c3ccccc3C2=O)cc1 | 0.955 | 4.9 | 2.19 | 0.537 | > 100 | 3.55 | 1.23 | 9.33 | 3.39 | 0.447 | 24.5 | 2.34 | 1.95 | 45.7 | 5.62 | 0.468 | 5.5 | 1.86 | > 100 | 0.631 | Activity (MCF7 [1]): 88.62%; Activity (MCF7 [2]): 5.55%; Activity (MCF7 [3]): 5.84%; GI50 (CCRF-CEM): 0.417 µM; CC50 (CCRF-CEM): > 100 µM; TGI (CCRF-CEM): 2.51 µM; LC50 [8]: 6.46 µM; TGI [8]: 2.24 µM
2 | COc1ccc(N(CC(=O)NCCC[Te]c2ccccc2)C(=O)CNC(=O)OC(C)(C)C)cc1 | 2.88 | 30.9 | 7.59 | 3.09 | > 100 | 10 | 2.57 | 27.5 | 6.61 | 3.16 | 93.3 | 10.5 | 3.47 | > 100 | 14.5 | 2.69 | 100 | 7.59 | > 100 | 3.02 | GI50 (SR): 1.66 µM; LC50 (SR): > 100 µM; TGI (SR): 7.76 µM; Activity (A-431): Dose-dependent effect; GI50 [7]: 1.29 µM; TGI [7]: 4.07 µM; LC50 [8]: 38.9 µM; TGI [8]: 7.41 µM
3 | COc1ccc(N(CC(=O)NCCC[Te]c2ccccc2)C(=O)c2ccccc2)cc1 | 3.89 | 64.6 | 13.8 | 3.55 | > 100 | 16.6 | 3.02 | 36.3 | 8.13 | 2.95 | > 100 | 15.1 | 3.89 | 56.2 | 14.5 | 3.16 | 66.1 | 10.7 | > 100 | 3.8 | GI50 (SR): 2.82 µM; LC50 (SR): > 100 µM; TGI (SR): 10 µM; Activity (MCF7 [1]): 85.01%; Activity (MCF7 [2]): 6.19%; Activity (MCF7 [3]): 8.8%; Activity (A-431): Dose-dependent effect; GI50 [7]: 1.7 µM; TGI [7]: 8.13 µM; LC50 [8]: 52.5 µM; TGI [8]: 11.5 µM
4 | CC1=C(SCCC(=O)OCC(=O)NCCC[Te]c2ccccc2)C(=O)c2ccccc2C1=O | 3.31 | 33.9 | 9.12 | 3.16 | > 100 | 9.77 | 1.82 | 13.5 | 4.57 | 2.57 | 77.6 | 12 | 3.98 | 60.3 | 17 | 3.02 | 37.2 | 9.55 | > 100 | 2.75 | GI50 (CCRF-CEM): 2.4 µM; CC50 (CCRF-CEM): > 100 µM; TGI (CCRF-CEM): 18.6 µM; GI50 [7]: 1.7 µM; TGI [7]: 6.31 µM; LC50 [8]: 38 µM; TGI [8]: 8.51 µM
